Results reported in ChEMBL document CHEMBL1773009, “Red-fluorescent argininamide-type NPY Y1 receptor antagonists as pharmacological tools” (Bioorg Med Chem, 2011).
Activity calls are given as the source filed them. No cut-off for these calls is given here.

Legend:
[1] = Chemical stability in aqueous buffer assessed as compound decomposition after 90 mins at pH 7 by HPCL; type: physicochemical; conditions: read-out: Activity
Procedure, shortened: (§1)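 Compound at 50 µM final (from 1 mM DMSO stock) in PBS pH 7.0, 20 °C; aliquots at 20 and 90 min diluted with acetonitrile/H2O/1% TFA, analysed by RP-HPLC (220 nm); release of parent argininamide quantified against a five-point calibration curve (0.3–25 µM).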

[2] = Chemical stability in aqueous buffer assessed as compound decomposition after 20 mins at pH 7 by HPCL; type: physicochemical; conditions: read-out: Activity; procedure, shortened: as §1
[3] = biological target: T1, Neuropeptide Y receptor type 1 (Homo sapiens, UniProt P25929); experiment: Binding affinity at Y1R in human MCF-7 cells by flow cytometry; type: cell-based, MCF7
T1 sequence (P25929 whole entry): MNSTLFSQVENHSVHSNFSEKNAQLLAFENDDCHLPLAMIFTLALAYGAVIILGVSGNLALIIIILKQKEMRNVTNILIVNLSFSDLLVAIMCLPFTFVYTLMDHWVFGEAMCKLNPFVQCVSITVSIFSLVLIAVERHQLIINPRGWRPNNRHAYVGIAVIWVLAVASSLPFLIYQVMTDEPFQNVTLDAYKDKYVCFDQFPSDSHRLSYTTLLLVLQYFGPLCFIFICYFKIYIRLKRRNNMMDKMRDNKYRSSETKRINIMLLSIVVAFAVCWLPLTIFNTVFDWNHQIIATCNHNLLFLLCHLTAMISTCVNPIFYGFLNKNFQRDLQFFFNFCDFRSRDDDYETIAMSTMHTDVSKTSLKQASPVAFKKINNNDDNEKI
Procedure, shortened: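 MCF-7-Y1 cells given 1 nM 17β-estradiol 3 days beforehand, trypsinised, suspended at 0.5–1 × 10^6 cells/mL in HEPES-buffered saline, 1% DMSO; saturation with fluorescent ligand 1–50 nM (non-specific: 200-fold BIBP 3226) or competition against 10 nM labelled ligand (0.03–3000 nM competitor); 15 min dark, rt; 635 nm excitation, FL-4 readout, 20,000 gated events.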

[4] = biological target: T1, Neuropeptide Y receptor type 1; experiment: Displacement of [3H]-UR-MK114 from Y1R in human SK-N-MC cells; type: cell-based
[5] = biological target: T2, Neuropeptide Y receptor type 5 (Homo sapiens, UniProt Q15761); experiment: Displacement of Dy-635-pNPY from human Y5R expressed in HEC-1B cells by flow cytometry
T2 sequence (Q15761 whole entry): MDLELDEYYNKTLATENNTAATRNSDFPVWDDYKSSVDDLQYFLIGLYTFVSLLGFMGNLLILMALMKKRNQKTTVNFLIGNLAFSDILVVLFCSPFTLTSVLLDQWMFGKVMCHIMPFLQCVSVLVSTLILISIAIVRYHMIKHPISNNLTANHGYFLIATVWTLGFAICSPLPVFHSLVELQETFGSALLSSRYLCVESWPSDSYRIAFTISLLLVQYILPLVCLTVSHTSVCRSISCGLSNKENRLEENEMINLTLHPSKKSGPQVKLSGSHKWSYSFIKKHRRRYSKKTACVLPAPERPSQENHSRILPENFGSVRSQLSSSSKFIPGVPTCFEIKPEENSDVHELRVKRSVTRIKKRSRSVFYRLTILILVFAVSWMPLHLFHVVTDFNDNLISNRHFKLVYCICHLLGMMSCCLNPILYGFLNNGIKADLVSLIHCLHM

[6] = biological target: T3, Neuropeptide Y receptor type 2 (Homo sapiens, UniProt P49146); experiment: Displacement of Dy-635-pNPY from human Y2R expressed in CHO cells by flow cytometry; type: cell-based
T3 sequence (P49146 whole entry): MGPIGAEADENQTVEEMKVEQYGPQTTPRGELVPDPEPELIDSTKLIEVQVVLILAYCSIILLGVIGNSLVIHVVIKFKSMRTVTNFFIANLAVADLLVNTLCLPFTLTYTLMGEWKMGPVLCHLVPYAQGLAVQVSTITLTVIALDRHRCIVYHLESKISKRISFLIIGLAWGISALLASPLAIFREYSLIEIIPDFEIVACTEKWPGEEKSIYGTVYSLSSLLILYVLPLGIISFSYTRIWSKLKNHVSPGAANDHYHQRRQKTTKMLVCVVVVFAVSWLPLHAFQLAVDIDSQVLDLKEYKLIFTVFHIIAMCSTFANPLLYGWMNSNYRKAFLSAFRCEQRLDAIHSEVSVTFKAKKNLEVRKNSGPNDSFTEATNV
Procedure, shortened: (§2)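 Flow cytometric displacement of labelled peptides: Cy5-[K4]-hPP on CHO-Y4 cells; Dy-635-pNPY or Cy5-pNPY on CHO-Y2 and HEC-1B-Y5 cells. Test ligands only at 1 and 10 µM or at 0.3 and 1 µM; for the red-excitable ligand, its own fluorescence without peptide was subtracted.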

[7] = Chemical stability of the compound in DMSO at below 0 degC; type: physicochemical
[8] = biological target: T1, Neuropeptide Y receptor type 1; experiment: Displacement of [3H]-UR-MK114 from Y1R in human SK-N-MC cells by radioligand competition binding
[9] = biological target: T4, Neuropeptide Y receptor type 1 (Homo sapiens) (UniProt P25929); experiment: Antagonist activity at Y1R in human MCF-7 cells at 50 nM after 12 to 15 mins by fluorescence confocal microscopy; type: functional, cell-based; conditions: MCF7
T4 sequence (whole entry): T1 sequence (P25929 whole entry)
Procedure, shortened: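 MCF-7-Y1 cells (MCF-7 subclone with 2–3-fold higher Y1R expression) pretreated 48 or 72 h with 1 nM 17β-estradiol; live-cell confocal imaging of fluorescent ligand (50–80 nM) after 5–23 min at rt in Leibovitz L15; non-specific binding with excess BIBP 3226 (5 µM or 80–125-fold); autofluorescence control.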

[10] = biological target: Neuropeptide Y receptor type 4 (Homo sapiens, UniProt P50391); experiment: Displacement of Cy5-[K4]-hpp from human Y4R expressed in CHO cells by flow cytometry; type: cell-based; procedure, shortened: as §2
Chain of Neuropeptide Y receptor type 4 (P50391 whole entry): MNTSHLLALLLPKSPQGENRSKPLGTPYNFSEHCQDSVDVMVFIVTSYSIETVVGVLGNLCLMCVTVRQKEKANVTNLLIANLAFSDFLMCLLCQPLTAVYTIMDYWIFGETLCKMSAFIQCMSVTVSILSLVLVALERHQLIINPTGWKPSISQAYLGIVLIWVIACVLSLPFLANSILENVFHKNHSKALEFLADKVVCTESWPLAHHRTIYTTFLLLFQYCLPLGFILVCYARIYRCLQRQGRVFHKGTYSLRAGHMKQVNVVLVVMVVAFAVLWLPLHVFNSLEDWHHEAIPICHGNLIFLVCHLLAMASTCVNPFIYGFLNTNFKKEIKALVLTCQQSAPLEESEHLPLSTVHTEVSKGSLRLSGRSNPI

[11] = biological target: T4, Neuropeptide Y receptor type 1 (Homo sapiens); experiment: Antagonist activity at Y1R in human HEL cells assessed as inhibition of pNPY induced [Ca2+] mobilisation; type: functional, cell-based

## CN(C)c1ccc(/C=C/C=C/c2sc3ccccc3[n+]2CCCC(=O)NCCCCNC(=O)/N=C(/N)NCCC[C@@H](NC(=O)C(c2ccccc2)c2ccccc2)C(=O)NCc2ccc(O)cc2)cc1.O=C([O-])C(F)(F)F
[1]
  degraded at 1.5 h: 0%
[2]
  degraded at 20 min: 0%
[3]
  Kd: 5 nM
[4]
  Ki: 26 nM
[5]
  IC50: > 1000 nM
  Ki: > 400 nM
[6]
  IC50: > 1000 nM
  Ki: > 500 nM
[7]
  Stability: 12 months
[8]
  Ki: 26 nM
[9]
  Activity: Active
[10]
  IC50: > 1000 nM
  Ki: > 500 nM
[11]
  Kb: 0.7 nM
